# ChEMBL document CHEMBL5724801, “EUbOPEN Chemogenomics Library - Multiplex” (2024)
# Values joined by “and” are separate entries in the source; they are usually repeats but may differ in a detail not shown here. Equal values may be shown once.
# Tested on: Fibroblast
# Test: Multiplex assay against human fibroblast
# Type: toxicity, cell-based
# Summary of the method: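 With compound added, live cells were imaged on a CQ1 microscope at 37°C and 5% CO2; staining with Hoechst33342, BioTracker Green Microtubule Cytoskeleton Dye, MitoTracker Red and Annexin V Alexa Fluor 680 had been done at seeding. The CellPathfinder machine-learning gating scheme split cells into Hoechst high-intensity objects or normal cells, normal cells into healthy, pyknosed or fragmented nuclei, and pyknosed cells into mitotic or apoptotic. The tubulin, mitochondrial-mass and membrane-permeability phenotypes are per cents of healthy-nucleus cells.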
# [1] = 12 h, 1 µM, compound concentration 1 uM
# [2] = 12 h, 10 µM, compound concentration 10 uM
# [3] = 24 h, 1 µM, compound concentration 1 uM
# [4] = 24 h, 10 µM, compound concentration 10 uM
# [5] = 48 h, 1 µM, compound concentration 1 uM
# [6] = 48 h, 10 µM, compound concentration 10 uM
smiles,measurement,setting,value
CC(C)(c1ccc(O)cc1)c1ccc(O)cc1 [BISPHENOL A],Population Apoptotic (%),[1],18.37% and 18.42%
same,Population Fragmented Nuclei (%),[1],10.19% and 4.35%
same,Population Healthy Nuclei (%),[1],58.6% and 79.13%
same,Population Hoechst High Intensity Objects (%),[1],0%
same,Population Membrane Permeable-Phenotype (%),[1],2.17% and 2.75%
same,Population Mitochondria Different-Phenotype (%),[1],8.7% and 5.49%
same,Population Mitotic Cells (%),[1],81.63% and 81.58%
same,Population Normal (%),[1],100%
same,Population Pyknosed Nuclei (%),[1],31.21% and 16.52%
same,Population Tubulin-Different-Phenotype (%),[1],15.22% and 10.44%
same,Total Cell Count,[1],157 and 230
same,Population Apoptotic (%),[2],4.76% and 2.94%
same,Population Fragmented Nuclei (%),[2],8.94% and 3.67%
same,Population Healthy Nuclei (%),[2],67.6% and 82.45%
same,Population Hoechst High Intensity Objects (%),[2],0%
same,Population Membrane Permeable-Phenotype (%),[2],3.31% and 0.99%
same,Population Mitochondria Different-Phenotype (%),[2],7.44% and 5.45%
same,Population Mitotic Cells (%),[2],95.24% and 97.06%
same,Population Normal (%),[2],100%
same,Population Pyknosed Nuclei (%),[2],23.46% and 13.88%
same,Population Tubulin-Different-Phenotype (%),[2],14.88% and 19.31%
same,Total Cell Count,[2],179 and 245
same,Population Fragmented Nuclei (%),[3],7.23% and 3.8%
same,Population Healthy Nuclei (%),[3],68.07% and 86.92%
same,Population Hoechst High Intensity Objects (%),[3],0%
same,Population Membrane Permeable-Phenotype (%),[3],4.42% and 3.88%
same,Population Mitochondria Different-Phenotype (%),[3],5.31% and 2.91%
same,Population Mitotic Cells (%),[3],90.24% and 59.09%
same,Population Normal (%),[3],100%
same,Population Pyknosed Nuclei (%),[3],24.7% and 9.28%
same,Population Tubulin-Different-Phenotype (%),[3],14.16% and 12.14%
same,Total Cell Count,[3],166 and 237
same,Population Apoptotic (%),[4],6.45% and 4.76%
same,Population Fragmented Nuclei (%),[4],7.18% and 3.7%
same,Population Healthy Nuclei (%),[4],76.92% and 87.65%
same,Population Hoechst High Intensity Objects (%),[4],0%
same,Population Membrane Permeable-Phenotype (%),[4],2.67% and 1.88%
same,Population Mitochondria Different-Phenotype (%),[4],6% and 4.23%
same,Population Mitotic Cells (%),[4],93.55% and 95.24%
same,Population Normal (%),[4],100%
same,Population Pyknosed Nuclei (%),[4],15.9% and 8.64%
same,Population Tubulin-Different-Phenotype (%),[4],16% and 16.43%
same,Total Cell Count,[4],195 and 243
same,Population Apoptotic (%),[5],50% and 33.33%
same,Population Fragmented Nuclei (%),[5],8.98% and 4.96%
same,Population Healthy Nuclei (%),[5],86.23% and 86.36%
same,Population Hoechst High Intensity Objects (%),[5],0%
same,Population Membrane Permeable-Phenotype (%),[5],0.69% and 2.39%
same,Population Mitochondria Different-Phenotype (%),[5],11.11% and 3.83%
same,Population Mitotic Cells (%),[5],50% and 66.67%
same,Population Normal (%),[5],100%
same,Population Pyknosed Nuclei (%),[5],4.79% and 8.68%
same,Population Tubulin-Different-Phenotype (%),[5],3.47% and 12.92%
same,Total Cell Count,[5],167 and 242
same,Population Apoptotic (%),[6],25% and 14.29%
same,Population Fragmented Nuclei (%),[6],8.49% and 3.36%
same,Population Healthy Nuclei (%),[6],85.85% and 90.76%
same,Population Hoechst High Intensity Objects (%),[6],0%
same,Population Membrane Permeable-Phenotype (%),[6],0% and 4.63%
same,Population Mitotic Cells (%),[6],75% and 85.71%
same,Population Normal (%),[6],100%
same,Population Pyknosed Nuclei (%),[6],5.66% and 5.88%
same,Population Tubulin-Different-Phenotype (%),[6],7.14% and 18.52%
same,Total Cell Count,[6],212 and 238
COc1ccc(CC(=O)NC(N/C(=N/C#N)Nc2cccc3ncccc23)C(C)(C)C)cc1OC (configuration not stated),Population Fragmented Nuclei (%),[1],9.24% and 8.25%
same,Population Healthy Nuclei (%),[1],64.67% and 81.55%
same,Population Hoechst High Intensity Objects (%),[1],0%
same,Population Membrane Permeable-Phenotype (%),[1],1.68% and 2.98%
same,Population Mitochondria Different-Phenotype (%),[1],8.4% and 6.55%
same,Population Mitotic Cells (%),[1],95.83% and 85.71%
same,Population Normal (%),[1],100%
same,Population Pyknosed Nuclei (%),[1],26.09% and 10.19%
same,Population Tubulin-Different-Phenotype (%),[1],12.61% and 16.67%
same,Total Cell Count,[1],184 and 206
same,Population Apoptotic (%),[2],10.96% and 24.49%
same,Population Fragmented Nuclei (%),[2],7.46% and 8.67%
same,Population Healthy Nuclei (%),[2],56.22% and 63.01%
same,Population Hoechst High Intensity Objects (%),[2],0%
same,Population Membrane Permeable-Phenotype (%),[2],9.73% and 2.75%
same,Population Mitochondria Different-Phenotype (%),[2],7.96% and 16.51%
same,Population Mitotic Cells (%),[2],89.04% and 75.51%
same,Population Normal (%),[2],100%
same,Population Pyknosed Nuclei (%),[2],36.32% and 28.32%
same,Population Tubulin-Different-Phenotype (%),[2],26.55% and 38.53%
same,Total Cell Count,[2],201 and 173
same,Population Fragmented Nuclei (%),[3],11.21% and 6.25%
same,Population Healthy Nuclei (%),[3],68.16% and 81.25%
same,Population Hoechst High Intensity Objects (%),[3],0%
same,Population Membrane Permeable-Phenotype (%),[3],3.95% and 0%
same,Population Mitochondria Different-Phenotype (%),[3],10.53% and 7.1%
same,Population Mitotic Cells (%),[3],95.65% and 76.92%
same,Population Normal (%),[3],100%
same,Population Pyknosed Nuclei (%),[3],20.63% and 12.5%
same,Population Tubulin-Different-Phenotype (%),[3],19.08% and 13.02%
same,Total Cell Count,[3],223 and 208
same,Population Fragmented Nuclei (%),[4],5.12% and 8.43%
same,Population Healthy Nuclei (%),[4],64.65% and 75.3%
same,Population Hoechst High Intensity Objects (%),[4],0%
same,Population Membrane Permeable-Phenotype (%),[4],7.19% and 2.4%
same,Population Mitochondria Different-Phenotype (%),[4],10.07% and 8%
same,Population Mitotic Cells (%),[4],92.31% and 70.37%
same,Population Normal (%),[4],100%
same,Population Pyknosed Nuclei (%),[4],30.23% and 16.27%
same,Population Tubulin-Different-Phenotype (%),[4],33.09% and 40.8%
same,Total Cell Count,[4],215 and 166
same,Population Apoptotic (%),[5],0% and 18.75%
same,Population Fragmented Nuclei (%),[5],7.56% and 7.18%
same,Population Healthy Nuclei (%),[5],85.29% and 85.17%
same,Population Hoechst High Intensity Objects (%),[5],0%
same,Population Membrane Permeable-Phenotype (%),[5],0.99% and 1.12%
same,Population Mitochondria Different-Phenotype (%),[5],11.82% and 3.37%
same,Population Mitotic Cells (%),[5],100% and 81.25%
same,Population Normal (%),[5],100%
same,Population Pyknosed Nuclei (%),[5],7.14% and 7.66%
same,Population Tubulin-Different-Phenotype (%),[5],5.42% and 14.04%
same,Total Cell Count,[5],238 and 209
same,Population Apoptotic (%),[6],27.78% and 30.77%
same,Population Fragmented Nuclei (%),[6],8.23% and 15.18%
same,Population Healthy Nuclei (%),[6],83.98% and 78.01%
same,Population Hoechst High Intensity Objects (%),[6],0%
same,Population Mitochondria Different-Phenotype (%),[6],12.89% and 4.03%
same,Population Mitotic Cells (%),[6],72.22% and 69.23%
same,Population Normal (%),[6],100%
same,Population Pyknosed Nuclei (%),[6],7.79% and 6.81%
same,Population Tubulin-Different-Phenotype (%),[6],17.01% and 47.65%
same,Total Cell Count,[6],231 and 191
Cc1ccc(OCC(O)C(C)NC(C)C)c2c1CCC2.Cl (configuration not stated),Population Apoptotic (%),[1],36% and 28%
same,Population Fragmented Nuclei (%),[1],10% and 17%
same,Population Healthy Nuclei (%),[1],68% and 55%
same,Population Hoechst High Intensity Objects (%),[1],0% and 9%
same,Population Membrane Permeable-Phenotype (%),[1],0% and 4%
same,Population Mitochondria Different-Phenotype (%),[1],3% and 7%
same,Population Mitotic Cells (%),[1],63% and 71%
same,Population Normal (%),[1],99% and 90%
same,Population Pyknosed Nuclei (%),[1],20% and 27%
same,Population Tubulin-Different-Phenotype (%),[1],26% and 50%
same,Total Cell Count,[1],159 and 210
same,Population Apoptotic (%),[2],47% and 25%
same,Population Fragmented Nuclei (%),[2],39% and 33%
same,Population Healthy Nuclei (%),[2],47% and 50%
same,Population Hoechst High Intensity Objects (%),[2],1% and 2%
same,Population Membrane Permeable-Phenotype (%),[2],0% and 7%
same,Population Mitochondria Different-Phenotype (%),[2],12% and 17%
same,Population Mitotic Cells (%),[2],52% and 74%
same,Population Normal (%),[2],98% and 97%
same,Population Pyknosed Nuclei (%),[2],12% and 16%
same,Population Tubulin-Different-Phenotype (%),[2],52% and 54%
same,Total Cell Count,[2],138 and 168
same,Population Apoptotic (%),[3],57% and 20%
same,Population Fragmented Nuclei (%),[3],11% and 27%
same,Population Healthy Nuclei (%),[3],74% and 46%
same,Population Hoechst High Intensity Objects (%),[3],0% and 15%
same,Population Membrane Permeable-Phenotype (%),[3],4% and 1%
same,Population Mitochondria Different-Phenotype (%),[3],5% and 8%
same,Population Mitotic Cells (%),[3],42% and 80%
same,Population Normal (%),[3],100% and 84%
same,Population Pyknosed Nuclei (%),[3],13% and 26%
same,Population Tubulin-Different-Phenotype (%),[3],30% and 52%
same,Total Cell Count,[3],154 and 201
same,Population Apoptotic (%),[4],35% and 36%
same,Population Fragmented Nuclei (%),[4],39% and 35%
same,Population Healthy Nuclei (%),[4],49% and 50%
same,Population Hoechst High Intensity Objects (%),[4],1% and 5%
same,Population Membrane Permeable-Phenotype (%),[4],1% and 4%
same,Population Mitochondria Different-Phenotype (%),[4],13% and 14%
same,Population Mitotic Cells (%),[4],64% and 63%
same,Population Normal (%),[4],98% and 94%
same,Population Pyknosed Nuclei (%),[4],11% and 13%
same,Population Tubulin-Different-Phenotype (%),[4],63% and 65%
same,Total Cell Count,[4],151 and 168
same,Population Apoptotic (%),[5],64% and 34%
same,Population Fragmented Nuclei (%),[5],16% and 37%
same,Population Healthy Nuclei (%),[5],71% and 42%
same,Population Hoechst High Intensity Objects (%),[5],4% and 11%
same,Population Membrane Permeable-Phenotype (%),[5],0% and 5%
same,Population Mitochondria Different-Phenotype (%),[5],1% and 8%
same,Population Mitotic Cells (%),[5],35% and 65%
same,Population Normal (%),[5],95% and 88%
same,Population Pyknosed Nuclei (%),[5],11% and 20%
same,Population Tubulin-Different-Phenotype (%),[5],23% and 60%
same,Total Cell Count,[5],155 and 196
same,Population Apoptotic (%),[6],71% and 60%
same,Population Fragmented Nuclei (%),[6],35% and 39%
same,Population Healthy Nuclei (%),[6],50%
same,Population Hoechst High Intensity Objects (%),[6],1% and 7%
same,Population Membrane Permeable-Phenotype (%),[6],0% and 5%
same,Population Mitochondria Different-Phenotype (%),[6],9% and 10%
same,Population Mitotic Cells (%),[6],28% and 40%
same,Population Normal (%),[6],98% and 92%
same,Population Pyknosed Nuclei (%),[6],13% and 10%
same,Population Tubulin-Different-Phenotype (%),[6],68% and 63%
same,Total Cell Count,[6],155 and 157
